Published values of several laboratories.
Compare with care: the assays were run in different laboratories.
Target: Proto-oncogene tyrosine-protein kinase Src (SRC, Homo sapiens, UniProt P12931)

Compound	read-out	mode	method	tested at	quantity	result
Cc1ccc(NC(=O)c2ccnc(C(F)(F)F)c2)cc1-c1cc(OCCO)nc(N2CCOCC2)c1	binding		competition with immobilised ligand	1 µM	remaining binding	100%
CCCCC(=O)Nc1ccc(-c2ccc3ncn(CCC)c(=O)c3c2)cn1	binding		competition with immobilised ligand	0.5 µM	remaining binding	97%
Cc1cc(O)c(-c2ccc([C@@H](C)CN(C)C)cc2)c2c1[nH]c(=O)c1sccc12	enzyme activity	inhibitor		0.1 µM	inhibition	-1.37%
C[C@H]1CC[C@H](n2c3cnccc3c3cnc(Nc4ccc5c(n4)CCN(C(=O)CO)C5)nc32)CC1	cell-free assay		competition with immobilised ligand	1 µM	remaining binding	65%
N#Cc1ccc(NC(=O)Nc2ccccc2)cc1	cell-free assay		competition with immobilised ligand	25 µM	remaining binding	100%
CO[C@@H]1[C@H](N(C)C(=O)c2ccccc2)C[C@H]2O[C@]1(C)n1c3ccccc3c3c4c(c5c6ccccc6n2c5c31)C(=O)NC4	enzyme activity	inhibitor		1 µM	inhibition	31%
C#Cc1cc(-c2cc(Nc3nc(N[C@@H](C)c4ccc(F)cn4)ncc3Cl)n[nH]2)ccc1C=O	enzyme activity	inhibitor		0.2 µM	inhibition	37.7%
C=CC(=O)N1CCC([C@@H]2CCNc3c(C(N)=O)c(-c4ccc(Oc5ccccc5)cc4)nn32)CC1	enzyme activity	inhibitor		1 µM	inhibition	42%
Cc1cc2c(C(N)=O)c(N)n(-c3c(C)ccc(O)c3C)c2nc1C	enzyme activity	inhibitor	TR-FRET	3.333 µM	inhibition	100%
COc1ccc2oc(-c3ccc4nc(N)oc4c3)c/c(=N\c3ccccc3NC(=O)CCN)c2c1	binding			1 µM	remaining binding	72%
